Data as given in publication PMC6522132 (Cell chemical biology, 2017).

Experiments:
EphA4-LBD = EphA4-LBD (Homo sapiens, UniProt P54764); experiment: NMR ligand titration; format: binding; conditions: result in words
In short: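 Purified human EphA4 ligand-binding domain (LBD), 13Cε-methionine-labelled for the titration, in 50 mM potassium phosphate pH 6.5 with 100 mM NaCl, at 27 °C. 2D [13C,1H]- or [15N,1H]-HSQC spectra of 50 μM LBD were compared with and without test compound. The compound was titrated at 10–50 μM against a DMSO control, and binding was read as chemical-shift changes.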

wt-EphA4 LBD = wt-EphA4 LBD (Homo sapiens, UniProt P54764); experiment: Isothermal titration calorimetry; format: binding; conditions: result in words
Chain of wt-EphA4 LBD (P54764 30-209 limits assumed): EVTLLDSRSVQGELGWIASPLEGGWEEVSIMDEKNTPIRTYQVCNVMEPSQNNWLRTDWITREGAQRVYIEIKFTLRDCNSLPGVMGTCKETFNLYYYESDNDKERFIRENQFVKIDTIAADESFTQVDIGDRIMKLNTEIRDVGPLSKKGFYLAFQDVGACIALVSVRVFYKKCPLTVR

Chain of EphA4-LBD (P54764 30-209 limits assumed): as above

Compound: CC[C@H]1CN2CC[C@]3(C(=O)Nc4ccccc43)[C@@H]2C[C@@H]1/C(=C\OC)C(=O)OC [rhyncophilin]
- binding to EphA4-LBD in NMR assay (EphA4-LBD): inactive
- binding to EphA4-LBD in ITC assay (wt-EphA4 LBD): inactive
